Data set [1] in a line: Toxicity in human HK2 cells assessed as induction of accidental necrosis at 20 uM after 24 hrs by propidium iodide staining. Type of data set: cell-based. The note with it: hk-2, 24 h. The gist of the method:
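Normal human kidney HK-2 cells exposed to compound at 20 μM for 24 h. Accidental necrotic cells identified by propidium iodide staining and expressed as percentage.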

Data set [2] can be described thus: Induction of intracellular superoxide anion generation in human H23 cells at 20 uM after 6 hrs by DCFH2-DA staining based fluorescence assay in presence of dihydroethidium relative to control. Type of data set: cell-based. The settings on record: nci-h23, 6 h. The gist of the method:
(§1)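 Seeded cells loaded 30 min at 4 °C with 10 μM probe in PBS: HPF for hydroxyl radical, DHE for superoxide. Then 20 μM compound was added for 0−6 h at 37 °C. Plate fluorescence read at ex 490/515 nm (HPF) and ex 488/610 nm (DHE). Triplicate samples.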

Data set [3] has as its system NCI-H23. Description: Induction of intracellular hydroxyl radical generation in human H23 cells at 20 uM after 6 hrs by DCFH2-DA staining based fluorescence assay in presence of HPF. Type of data set: functional, cell-based. The gist of the method: as §1
Data set [4] concerns NCI-H23. Briefly: Induction of intracellular H2O2 generation in human H23 cells at 20 uM after 6 hrs by DCFH2-DA staining based fluorescence assay in presence of sodium pyruvate. It is filed as functional, cell-based. The gist of the method: (§2)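 Seeded cells (24 h) loaded 30 min at 4 °C with 10 μM DCFH2-DA in PBS, with or without 1 mM scavenger (NAC, or sodium pyruvate for H2O2). Then 20 μM compound was added and cells incubated 0−6 h at 37 °C. Fluorescence read at ex 480 nm / 530 nm band-pass. Triplicate samples.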

In data set [5] the test system is NCI-H23. Briefly: Induction of intracellular ROS generation in human H23 cells at 20 uM after 6 hrs by DCFH2-DA staining based fluorescence assay in presence of N-acetylcysteine. Type of data set: functional, cell-based. The gist of the method: as §2
For data set [6], the system named is NCI-H23. Briefly: Induction of intracellular ROS generation in human H23 cells at 20 uM after 6 hrs by DCFH2-DA staining based fluorescence assay. Type of data set: functional, cell-based. The gist of the method: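 H23 cells seeded 24 h at 37 °C, medium removed, then loaded with DCFH2-DA (10 μM final) in PBS for 30 min at 4 °C. Compound added at 20 μM and incubated 6 h at 37 °C. Fluorescence read on a microplate reader (excitation 480 nm, 530 nm band-pass). Triplicate samples, means ± SD.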

Data set [7] deals with NCI-H23. Description: Induction of ROS generation in human H23 cells assessed as apoptotic cells at 20 uM after 24 hrs by Hoechst 33342/propidium iodide staining-based fluorescence microscopy in presence of N-acetylcysteine. Type of data set: functional, cell-based. The gist of the method: (§3)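 Cells plated 24 h, then incubated 1 h at 37 °C with or without 1 mM NAC before 20 μM compound for 24 h. Staining used 10 μM Hoechst 33342 plus 10 μM PI for 30 min at 37 °C. Condensed or fragmented nuclei were scored as apoptotic and PI-stained nuclei as accidental necrotic, by fluorescence microscopy.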

Data set [8] is described as follows: Induction of accidental necrosis in human H23 cells assessed as loss of membrane integrity at 5 to 20 uM after 24 hrs by trypan blue exclusion assay. Type of data set: cell-based. The note with it: nci-h23, 24 h. Summed up:
(§4)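 Attached cells exposed 24 h to 0−20 μM were collected into 3% FBS/PBS and fixed in absolute ethanol at −20 °C for 24 h. They were stained 40 min at 37 °C in PI buffer containing RNase A and Triton X-100. Sub-G0 fraction was taken from the flow cytometry DNA histogram. The same cells were stained with trypan blue and counted on an automated counter, with membrane-damaged cells scored as necrotic.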

The test system of data set [9] is NCI-H23. Description: Induction of apoptosis in human H23 cells assessed as accumulation of sub-G0 fraction after 24 hrs by propidium iodide staining-based flow cytometry. Type of data set: functional, cell-based. The gist of the method:
as §4

Data set [10] has as its system NCI-H23. Briefly: Induction of apoptosis in human H23 cells at 1 to 20 uM after 24 hrs by Hoechst 33342/propidium iodide staining-based fluorescence microscopy. Type of data set: functional. Summed up:
(§5)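 H23 cells exposed to compound (0–20 μM range) for 24 h at 37 °C, then co-stained 30 min at 37 °C with 10 μM Hoechst 33342 and 10 μM PI. Scored by fluorescence microscopy: condensed or fragmented nuclei counted as apoptotic, PI-positive membrane-damaged cells counted as accidental necrotic. Results given as percentages; means ± SD of three independent experiments.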

For data set [11], the system named is NCI-H23. Briefly: Cytotoxicity against human H23 cells assessed as cell viability after 24 hrs by MTT assay. It is filed as functional, cell-based. The gist of the method: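 H23 cells (1.5 × 10^5 cells/mL) grown 24 h at 37 °C in RPMI 1640, then exposed to 0−20 μM compound for 24 h at 37 °C. MTT (500 μg/mL) added for 4 h, formazan dissolved in DMSO, absorbance read at 570 nm. Viability expressed as percent of untreated control; at least three replicate cultures.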
(In general: Tetrazolium dyes change colour on reduction, which living cells bring about.)

Data set [12] concerns NCI-H23. Description: Induction of ROS generation in human H23 cells assessed as cell viability at 20 uM after 24 hrs by MTT assay in presence of N-acetylcysteine.
The nature of data set [13]: Induction of ROS generation in human H23 cells assessed as accidental necrotic cells at 20 uM after 24 hrs by Hoechst 33342/propidium iodide staining-based fluorescence microscopy in presence of N-acetylcysteine. It is filed as cell-based. The note with it: nci-h23, 24 h. Summed up: as §3
The nature of data set [14]: Toxicity in human H23 cells assessed as induction of accidental necrosis at 1 to 20 uM after 24 hrs by Hoechst 33342/propidium iodide staining-based fluorescence microscopy. It is filed as cell-based. The settings on record: nci-h23, 24 h. Summed up: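 H23 cells exposed to 0−20 μM compound for 24 h at 37 °C, then stained 30 min at 37 °C with 10 μM Hoechst 33342 and 10 μM PI. PI-stained, membrane-damaged cells were scored as accidental necrotic under a fluorescence microscope.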

The subject of data set [15] is NCI-H23. Briefly: Induction of apoptosis in human H23 cells at 20 uM after 24 hrs by Hoechst 33342/propidium iodide staining-based fluorescence microscopy. Type of data set: functional, cell-based. Summed up:
as §5

Data set [16] is described as follows: Toxicity in human H23 cells assessed as induction of accidental necrosis at 20 uM after 24 hrs by Hoechst 33342/propidium iodide staining-based fluorescence microscopy. The settings on record: nci-h23, 24 h. It is filed as cell-based. The gist of the method: as §5
Data set [17] concerns NCI-H23. Briefly: Cytotoxicity against human H23 cells assessed as cell viability at 20 uM after 24 hrs by MTT assay. It is filed as functional, cell-based. The gist of the method:
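H23 non-small-cell lung cancer cells (RPMI 1640, 5% FBS, 2 mM L-glutamine) plated at 1.5 × 10^5 cells/mL, grown 24 h at 37 °C, then exposed to compound 24 h at 37 °C. MTT 500 μg/mL added for 4 h; formazan dissolved in DMSO, absorbance read at 570 nm. Viability given as percent of untreated control; at least three replicate cultures.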

The structures appear in SMILES notation. Calls of active or inactive are those of the source. The calls are words filed in the database; no cut-off is given here.

In the case of `C/C=C(/C)C(=O)OC[C@H]1c2c(O)c(OC)c(C)c(OC(C)=O)c2C[C@H]2[C@H]3C4=C(C[C@@H]([C@H](C#N)N12)N3C)C(=O)C(C)=C(OC)C4=O`, the Activity result in data set [1] was “Non-toxic”; in data set [2] it was “Non-toxic”; in [8] it was 1%; in the data set on NCI-H23 [9], “Dose-dependent effect”; in the data set on NCI-H23 [10], 46%; with NCI-H23 [11] it was “Dose-dependent effect”. The result in the data set with NCI-H23 [3], in the data set on NCI-H23 [4] and in the data set with NCI-H23 [5] was inactive. The outcome with NCI-H23 [6], in the data set with NCI-H23 [7] and with NCI-H23 [12] was Active.

`C/C=C(/C)C(=O)OC[C@H]1C2=C(C[C@H]3[C@H]4C5=C(C[C@@H]([C@H](C#N)N13)N4C)C(=O)C(C)=C(OC)C5=O)C(=O)C(C)=C(OC)C2=O` [RENIERAMYCIN M]: the Activity was 60% in [1]; “Toxic” in data set [2]; “Non-toxic” in [13]; 10% in data set [8]; “Dose-dependent effect” in the data set on NCI-H23 [9]; 2.5% in [14]. Also, the Activity with NCI-H23 [10] is 51%; with NCI-H23 [11] it was “Dose-dependent effect”. Also, the outcome in the data set on NCI-H23 [3], in the data set on NCI-H23 [4], with NCI-H23 [5] and in the data set on NCI-H23 [12] was inactive. Further, the outcome in the data set on NCI-H23 [6] and with NCI-H23 [7] was Active.

Consider `C/C=C(/C)C(=O)OC[C@H]1c2c(c(OC(C)=O)c(C)c(OC)c2OC(C)=O)C[C@H]2[C@H]3c4c(c(OC(C)=O)c(C)c(OC)c4OC(C)=O)C[C@@H]([C@H](C#N)N12)N3C`, for which the result in the data set on NCI-H23 [15] and in the data set with NCI-H23 [6] was inactive. Besides, the Activity result in data set [16] and in data set [1] was “Non-toxic” each time. In addition, the outcome in the data set with NCI-H23 [17] was Active.
